Assay results from different studies.
Lines come from different studies, so protocols differ.
Target: Serine/threonine-protein kinase STK11 (STK11, Homo sapiens, UniProt Q15831)
Sequence (Q15831 1-433, as in one of the studies): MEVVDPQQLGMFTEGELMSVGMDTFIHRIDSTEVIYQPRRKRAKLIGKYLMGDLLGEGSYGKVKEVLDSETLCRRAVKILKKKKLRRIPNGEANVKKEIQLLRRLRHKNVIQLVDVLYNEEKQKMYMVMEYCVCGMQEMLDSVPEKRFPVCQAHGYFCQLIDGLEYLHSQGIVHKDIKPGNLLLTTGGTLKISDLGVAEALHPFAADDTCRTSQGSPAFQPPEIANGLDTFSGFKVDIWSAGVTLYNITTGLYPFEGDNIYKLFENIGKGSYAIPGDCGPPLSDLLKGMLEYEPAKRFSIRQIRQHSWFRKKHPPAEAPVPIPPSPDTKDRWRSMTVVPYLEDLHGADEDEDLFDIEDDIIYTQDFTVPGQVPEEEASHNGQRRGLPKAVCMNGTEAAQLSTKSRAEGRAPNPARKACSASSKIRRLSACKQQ

| SMILES | test | conditions | remaining binding |
| --- | --- | --- | --- |
| CN(C)c1ncc(F)c(-c2cnn3ncccc23)n1 | binding | 1 µM | 100% |
| O=C(NC[C@@H]1[C@H]2CN(C(=O)OCc3cc(C(F)(F)F)cc(C(F)(F)F)c3)C[C@@H]12)c1ccc2[nH]nnc2c1 | cell-free assay, competition with immobilised ligand | 1 µM | 100% |
| CCN1CCN(Cc2ccc(C(=O)Nc3ccc(C)c(Oc4ccc5c(c4)CC(=O)N5)c3)cc2C(F)(F)F)CC1 | binding, competition with immobilised ligand | 1 µM | 100% |
| C[C@@H]1CN(c2ccc3ncc(-c4ccc5[nH]nc(C6CC6)c5c4)n3n2)C[C@H](C)O1 | binding, competition with immobilised ligand | 0.5 µM | 94% |
| C[C@@H]1CCN(c2nccc(-c3cnn4ncccc34)n2)C1 | binding | 1 µM | 100% |
| Cc1cnc(Nc2ccc(C(=O)N3CCC(N4CCCC4)CC3)cc2)nc1-c1cc2ccccc2s1 | binding, competition with immobilised ligand | 1 µM | 2.5% |
| O=C(O)[C@H]1[C@H](Cn2nnc3ccccc3c2=O)CC[C@@H]1C(=O)c1ccc(OCCC2CCOCC2)cc1 | cell-free assay, competition with immobilised ligand | 1 µM | 76% |
| COc1cnc(Nc2cccc(S(N)(=O)=O)c2)nc1N1CCN(c2ccccc2)CC1 | binding, competition with immobilised ligand | 1 µM | 82% |
| CC(C)(C)c1ccc(-c2nc(CBr)nn2-c2cccc(O)c2)cc1 | cell-free assay, competition with immobilised ligand | 10 µM | 100% |
| CN(C)c1nccc(-c2cnc3ncccn23)n1 | binding | 1 µM | 100% |
| O=C(c1ccc(Nc2ncc(Cl)c(-c3ccc(Cl)s3)n2)cc1)N1CCC(N2CCCC2)CC1 | binding, competition with immobilised ligand | 1 µM | 7.2% |
| CN(C)C(=O)Cn1cc(-c2nc([C@@](C)(c3ccc(-c4cnc(N)nc4)cc3)C3CC3)no2)cn1 | cell-free assay, competition with immobilised ligand | 1 µM | 77% |
| CN(C)c1nccc(-c2cnn3ncccc23)n1 | binding | 1 µM | 100% |
| O=C(O)c1cc(-c2ccc(C3CCNCC3)cc2)c2ccc(-c3ccc(C(F)(F)F)cc3)cc2c1 | cell-free assay, competition with immobilised ligand | 1 µM | 100% |
| O=C(c1ccc(Nc2ncc(Cl)c(-c3cc4ccccc4s3)n2)cc1)N1CCC(N2CCCC2)CC1 | binding, competition with immobilised ligand | 1 µM | 1.6% |
| O=C(Nc1cccnn1)N1CCC(=Cc2cccc(Oc3ccc(C(F)(F)F)cn3)c2)CC1 | cell-free assay, competition with immobilised ligand | 1 µM | 100% |
| COc1ccnn2ncc(-c3ccnc(N(C)C)n3)c12 | binding | 1 µM | 91% |
| O=C(Nc1c[nH]nc1C(=O)NC1CCNCC1)c1cc(F)cc(F)c1 | binding, competition with immobilised ligand | 1 µM | 78% |
| COc1ncc2cc3ccccc3nc2c1C#N | cell-free assay, competition with immobilised ligand | 5 µM | 99% |
| COc1cnc(Nc2cccc(S(N)(=O)=O)c2)nc1N1CCN(c2ccccc2)C(=O)C1 | binding, competition with immobilised ligand | 1 µM | 100% |
| C[C@H](c1ccc(F)cc1)N(Cc1cccc(C(=O)O)c1)C(=O)c1cnc2ccccc2c1 | cell-free assay, competition with immobilised ligand | 1 µM | 100% |
| c1cncc(-c2cccc(Nc3nccc(NC4CCCCC4)n3)c2)c1 | binding, competition with immobilised ligand | 10 µM | 100% |
| Cc1cc(NC(=O)c2cccc(S(F)(F)(F)(F)F)c2)cc(-n2ccn3nc(-c4cccnc4)cc23)c1 | cell-free assay, competition with immobilised ligand | 1 µM | 100% |
| CN(CCCC(F)(F)F)c1nccc(-c2cnn3ncccc23)n1 | binding | 1 µM | 100% |
